T cruzi repl = inhibitors of intracellular T. cruzi growth, primary screen, luminescence, NIH3T3 host cells. T. cruzi beta-gal in NIH3T3, 90 h. inhibition, % (test concentration not listed). 300,000 tested, 1.4% active;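 active = mean inhibition across valid replicates above about 55%, limit read from the data; inconclusive = mean below that limit but half or more replicates reach it; inactive = mean below it, under half of replicates reach it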;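 also: signal also drops with host cell toxicity which is not excluded here; 0% = plate median of DMSO wells and 100% = zero luminescence signal; higher percent means less beta-gal luminescence so fewer parasites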
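Material: NIH/3T3 host cells with β-galactosidase reporter T. cruzi; Input: 5,000 host fibroblasts per well; Medium: DMEM, 2% fetal bovine serum; Compound: 50 nL DMSO compound solution per well; Schedule: 3 h host attachment, then at least 90 h co-culture; Detection: luminescent β-galactosidase signal after 60 min lysis.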
HSF1 activator = HSF-1 activators, primary screen, NIH3T3-HGL cells, MG132 stress, luminescence, single point. NIH3T3-HGL HSF-1 luciferase reporter, 8 h; 100% = twice DMSO control signal. activation, % at 9 µM. 300,000 tested, 1.7% active. AID 504408, 2011;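 active = mean replicate activation of at least 50% with a set share of replicates each reaching 50%; inconclusive = only one of those two conditions met; inactive = mean below 50% and too few replicates reaching it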;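 also: 0% = median of the neutral control wells and 100% = twice that signal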
L major viab = Leishmania major promastigote growth inhibition, primary screen. Leishmania major promastigotes, resazurin fluorescence viability. inhibition, % at 10 µM. 200,000 tested, 9% active; in the data active = inhibition above about 50%;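 also: promastigotes grown with compound for 44 hours at 28 °C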
HSF1 inhib = HSF1 inhibitors in luciferase reporter cells, primary screen, cell-based, NIH3T3, luminescence. NIH3T3-HGL HSE-luciferase, MG132-induced, luminescence 8 h; active compounds read low. 300,000 tested, 0.77% active. activity change, negative = inhibition, % at 7.5 µM (by protocol);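 active = more than half of replicate wells show activity change below -50%, luminescence cut by over half; inconclusive = some wells, but at most half, below -50%; inactive = no replicate well below -50%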;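 also: luciferase reports HSF-1 transcriptional activity via heat shock element; 0% = median of DMSO wells and -100% = zero luminescence signal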
Hsp70 act = Hsp70 transcriptional activators, primary screen, cell-based, HeLa, Hsp70 promoter luciferase, luminescence, 10 µM; HeLa Hsp70 promoter luciferase reporter; scaled: vehicle 0, proteasome-inhibitor control 100%; activation, % at 10 µM; 200,000 tested, 0.04% active; AID 1203, 2008;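 active = activation above the mean across all tested compounds plus 3 SD, cutoff set per campaign, cut at about 5.5% in these data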;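 also: 100% = MG132 at 30 µM as the positive control and 0% = DMSO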
* marks the source's active call; other numbers are inactive results; u = inconclusive; x = no result shown. The entries come from a sample that favours hits as a whole.

SMILES	T cruzi repl	HSF1 activator	L major viab	HSF1 inhib	Hsp70 act
CCc1nc2ccccc2n1CC(O)COCC1CC=CCC1 (configuration not stated)	-1	18	4	9	0
COc1ccc(/C=C/C(=O)Nc2cccc(S(=O)(=O)N3CCCC3)c2)cc1OC	-8	5	55*	-5	0
Cc1ccc(NC(=O)C(Nc2cccc(C)c2)c2ccccc2)cc1 (configuration not stated)	10	3	59*	10	0
COc1ccc(-c2nc(=S)c3c([nH]2)Oc2ccc(C)cc2C3)cc1O	11	-2	97*	-2	0
CCCCc1nnc(NC(=O)C(C)Sc2nc(C)cc(=O)[nH]2)s1 (configuration not stated)	-2	64*	-9	29	0
CCOC(=O)C1CCN(Cc2ccc(O)c3ncccc23)CC1	55*	12	95*	15	0
Cc1c(OCC(=O)NCCCN2CCOCC2)ccc2c1oc(=O)c1ccccc12	-4	-10	x	-1	x
CCOC(=O)NC(=O)C(=CNc1ccc(C)cc1)C(=O)NC(=O)OCC	-22	-18	28	-17	0
CN(C)CCN(C(=O)CCS(=O)(=O)c1ccccc1)c1nc2cc3c(cc2s1)OCO3	38	19	x	-3	x
CN(CCCNC(=O)CCC(=O)N1CCOc2ccc(Cl)cc21)Cc1ccccc1	30	2	x	-1	x
O=C(N/N=C/c1ccc(Br)s1)c1ccncc1	-1	-7	-6	1	0
CC(C)(CNC(=S)NCCc1ccccc1)CNC(=S)NCCc1ccccc1	65*	29	95*	15	0
COc1cc(OC)cc(C(=O)NC(=S)NCc2ccco2)c1	0	121*	-6	67	0
Clc1cnc(Nc2cccnc2)c(Cl)c1	-8	-2	x	-4	x
COC(=O)CSc1nc(C)c(C)c(C)c1C(N)=O	30	-2	8	-9	0
Cc1cc(C)c(S(=O)(=O)c2ccc(Cl)cc2C)c(Cl)n1	56*	-5	100*	1	0
O=C(COc1ccc(Cl)cc1)NCc1ccc(F)cc1	-2	7	x	1	x
CC(C)(C)c1ccc(C(=O)NCCC(=O)N2CCC3(CC2)NCCc2[nH]cnc23)cc1	-7	-3	x	-7	x
Cc1cc(C(=O)COC(=O)C2=NNC(=O)CC2)c(C)n1-c1ccccc1	4	-25	-3	-21	0
Cc1cc(=O)[nH]c2c(C)c(N)ccc12	-19	4	-6	-1	0
CCOc1ccccc1NC(=O)CSc1ccccc1	-10	4	2	-1	0
CCOC(=O)c1ccc(NC(=O)C2C3C=CC(C3)C2C(=O)O)cc1 (configuration not stated)	-4	-37	-4	-35	0
CC(=O)c1nc(N2C(=O)CC(Cc3cc(C)cc(C)c3)C2=O)sc1C (configuration not stated)	-1	0	54*	-6	0
CCN(CC)S(=O)(=O)c1ccc(NN=C2CCN(C(C)C)CC2)c([N+](=O)[O-])c1	27	21	x	15	x
CC(Cc1cccs1)NC(=O)Nc1cccc(Cl)c1 (configuration not stated)	-3	13	68*	8	0
SMILES	T cruzi repl	HSF1 activator	L major viab	HSF1 inhib	Hsp70 act
Cc1cc(C)cc(NS(=O)(=O)c2ccc(NC(=S)NC(=O)c3cccs3)cc2)c1	-2	-1	96*	-4	0
O=C1C2C3C=CC(C3)C2C(=O)N1CCN1CCN(Cc2ccc([N+](=O)[O-])cc2)CC1 (configuration not stated)	5	-8	72*	-6	0
COC(=O)c1ccc(NC(=O)CSC2=Nc3ccccc3C3CC=NN23)cc1 (configuration not stated)	3	2	55*	9	0
O=C(OCc1ccc2c(c1)OCO2)c1cccc(S(=O)(=O)N2CCCCC2)c1	-16	16	55*	-1	0
O=C(Oc1cccc2cccnc12)c1ccc(Br)o1	-21	66*	-2	28	0
N=c1n(CC(=O)c2cccc([N+](=O)[O-])c2)c2ccccc2n1Cc1ccccc1	11	44	63*	14	-1
O=C(OCCOc1ccccc1)c1n[nH]c2ccccc12	-16	67*	x	34	x
CN(Cc1c(C(=O)N/N=C/c2cc(F)ccc2F)nnn1-c1nonc1N)C1CCCCC1	-9	1	x	1	x
O=C(N[C@@H](Cc1ccccc1)C(=O)N1CCC2(CC1)NCCc1[nH]cnc12)c1cccc(F)c1	-13	3	x	-2	x
Cc1ccc2nc(/C(C#N)=C\c3ccc(N4CCOCC4)o3)[nH]c2c1	43	21	26	13	0
C=CCn1c(SCC#N)nc2c(c1=O)C(C)(C)Cc1ccccc1-2	13	16	96*	3	0
COc1cc(C(=O)Nc2ccc(S(=O)(=O)N(C)c3ccccc3)cc2)cc(OC)c1OC	13	102*	10	49	0
Cn1nc(-c2ccc(Cl)cc2)c2cc(C(=O)NCCCN3CCCC3)sc21	43	0	100*	4	0
Cc1cccc(C)c1Nc1nnc(SCC(=O)NC(=O)c2cccn2C)s1	0	9	-8	-4	0
O=C(C1=C[C@@H](C2CCCCC2)C[C@@H](OCc2ccc(CO)cc2)O1)N1CCN(Cc2ccc3c(c2)OCO3)CC1	42	-3	57*	-5	0
COc1cc(/C=N/NC(=O)COc2cc(C)cc(C)c2)ccc1OS(=O)(=O)c1ccc(C)cc1	2	7	-2	4	0
CCOC(=O)N1CCN(S(=O)(=O)c2ccc(F)c(C(=O)Nc3ccc(C(C)C)cc3)c2)CC1	4	69*	8	28	0
COc1ccc(-n2c(=O)c(CCC(=O)N(C)Cc3ccccc3C)nc3ccccc32)cc1	27	7	66*	-1	0
CCN(CC(O)COCc1ccc(Cl)cc1)C1CCCCC1 (configuration not stated)	18	1	68*	-2	0
CCc1ccc(NC(=O)c2cnc(N3CCN(c4ccccn4)CC3)c3ccccc23)cc1	60*	x	82*	x	0
CN(Cc1ccccc1)C(=O)N1CCOCC1	-18	9	x	-1	x
COc1cc(C(=S)N2CCOCC2)ccc1OC(=O)c1cc([N+](=O)[O-])c(C)c([N+](=O)[O-])c1	-3	7	-7	-13	0
O=c1[nH]c(SCc2ccc(Cl)cc2)nc2ccsc12	10	127*	-15	72	0
COCCN(Cc1cn[nH]c1-c1ccc2cc(OC)ccc2c1)C(C)C	65*	56*	x	38	x
O=Nc1ccc(NOC(=O)c2ccccc2Br)cc1	4	0	73*	14	0
CC(/C=C/c1ccc2c(c1)OCO2)=N/NC(=O)c1ccncc1	-8	-76	x	-71*	x

Compound activity from PubChem BioAssay.
